Compound activity as filed in PubChem.
MrgX1 antag – human MrgX1 receptor antagonism, primary screen; B-score at 10 µM; Q96LB2; 310,000 compounds, 1.3% hits; MRGX1-HEK293 calcium flux, Fluo-4, BAM8-22 antagonism; stronger effect = lower value; AID 588676;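 active = calcium-response B-score plate-corrected more than 3 library SD below zero, starting fluorescence within 5 deviations, no agonist response on first addition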;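 also: peak minus trough fluorescence over baseline after final BAM8-22 challenge near maximal dose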
Target sequence (Q96LB2 whole entry, looked up): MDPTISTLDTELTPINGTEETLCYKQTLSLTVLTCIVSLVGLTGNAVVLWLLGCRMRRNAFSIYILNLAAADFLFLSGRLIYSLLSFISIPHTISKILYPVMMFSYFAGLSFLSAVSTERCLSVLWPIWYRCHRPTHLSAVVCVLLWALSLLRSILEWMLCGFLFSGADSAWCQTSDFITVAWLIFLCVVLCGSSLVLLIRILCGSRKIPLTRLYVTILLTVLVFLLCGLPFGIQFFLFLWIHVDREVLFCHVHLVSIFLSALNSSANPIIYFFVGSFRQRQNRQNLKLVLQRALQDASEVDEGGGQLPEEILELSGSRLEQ
RGS4 pot – RGS4 potentiation or activation; HEK293 M3R/inducible RGS4, carbachol calcium flux Fluo4; stronger effect = lower value; B-score at 10 µM; 310,000 compounds, 0.92% hits; AID 463111;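 active = B-score of the integrated calcium signal more than 4 SD below the library mean, with starting fluorescence not abnormally high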;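 also: negative B-score means reduced calcium response which marks RGS4 activation or potentiation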
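test system = M3R-expressing HEK293 line, RGS4 induced by doxycycline | probe or stimulus = carbachol at ECmax as muscarinic agonist stimulus | timing = dye loading 30 min 37 °C, buffer rest 30 min RT | signal = calcium dye Fluo4 fluorescence | evaluation = B score from integrated fluorescence ratio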
RGS4 inh – human RGS4 inhibition | 310,000 compounds, 0.45% hits | B-score at 10 µM | HEK293 M3R/RGS4 inducible, Fluo-4 calcium flux; stronger effect = higher value; triggered by carbachol at its EC20 | P49798;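 active = B-score, a plate-corrected calcium signal, over three deviations above library mean, with baseline fluorescence within five deviations of library mean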;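 also: RGS4 expression induced by doxycycline in cells with stable M3 receptor; B-score is computed from the integrated fluorescence ratio over baseline after carbachol; higher B-score means a larger calcium signal and so more RGS4 inhibition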
Target sequence (P49798 whole entry, looked up): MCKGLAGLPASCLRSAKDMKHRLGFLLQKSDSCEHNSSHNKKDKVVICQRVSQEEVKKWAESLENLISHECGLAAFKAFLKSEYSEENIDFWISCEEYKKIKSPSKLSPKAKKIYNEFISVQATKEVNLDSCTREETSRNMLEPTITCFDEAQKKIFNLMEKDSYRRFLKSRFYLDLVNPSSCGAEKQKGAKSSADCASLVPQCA
MrgX1 agonist – activates human MrgX1 receptor signaling. AID 588627. Q96LB2. 310,000 compounds, 0.44% hits. MrgX1-HEK293 cells, Fluo-4 calcium fluorescence, agonist mode; stronger effect = higher value. B-score at 10 µM;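 active = calcium response B-score plate-corrected fluorescence ratio at least 3 library SD, with starting fluorescence B-score inside 5 SD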
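System: HEK293 cells stably expressing human MrgX1 receptor; Dosing: test compound in the initial addition of three; Schedule: overnight plating, then 30 min 37 °C plus 30 min room-temperature dye loading; Detection: kinetic calcium dye fluorescence, Fluo-4 NW; Controls: per-plate positive and negative controls for Z′ factor.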
MrgX1 allo act – allosterically activates human MrgX1 receptor signaling; MrgX1-HEK293, Fluo-4 calcium flux, FDSS; stronger effect = higher value; B-score at 10 µM; 310,000 compounds, 0.63% hits; AID 588675;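 active = plate-corrected calcium response at least 3 library SD above typical, normal starting fluorescence, not activating the receptor alone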;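 also: compound read alongside a low EC10 to EC30 dose of BAM8-22 agonist; peak minus trough fluorescence over baseline measured at the second addition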
MrgX1 antag conf – confirmation of human MrgX1 receptor antagonists; MrgX1-HEK293, BAM8-22 calcium flux, Fluo-4; stronger effect = lower value; 2,300 compounds, 19% hits; remaining BAM8-22 calcium response % of control (stronger effect = lower value), % at 10 µM; shares compounds with MrgX1 antag;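 active = remaining agonist calcium response no higher than 100% minus 3 SD of agonist-only control wells, with starting fluorescence near control levels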;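 also: agonist BAM8-22 given at a near maximal EC90 to ECmax level; peak minus minimum fluorescence divided by baseline after agonist addition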
HEK293 Ca flux – activity in parental HEK293 cells lacking MrgX1; shares compounds with MrgX1 antag; Fluo-4 calcium fluorescence, FDSS; fluorescence ratio F(max-min)/F0 at 10 µM; 4,000 compounds, 2% hits; AID 624111;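 active = duplicate-averaged calcium fluorescence ratio at least three times the standard deviation of buffer wells, a nonspecific response in parental cells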
HEK293 Ca counter – MrgX1 allosteric activator counter-screen hit in parental HEK293 cells; 4,000 compounds, 0.4% hits; fluorescence ratio F(max-min)/F0 at 10 µM; AID 624114; parental HEK293 calcium flux, Fluo-4 fluorescence ratio; stronger effect = higher value; shares compounds with MrgX1 antag;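 active = calcium fluorescence ratio, averaged over duplicates, at least 3 SD of the buffer-well ratio, meaning a nonspecific response in receptor-free cells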;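 also: untransfected parental HEK293 lacking MrgX1 used as counterscreen for MrgX1 allosteric activators; fluorescence change taken during the second addition on a kinetic imager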
HEK293 Ca cntr2 – MrgX1 activator counter-screen hit in parental HEK293 cells | shares compounds with MrgX1 antag | Fluo-4 calcium fluorescence (FDSS); stronger effect = higher value | fluorescence ratio F(max-min)/F0 at 10 µM | 4,000 compounds, 8.7% hits | AID 624115;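 active = calcium fluorescence ratio at least three times the spread of buffer wells, meaning a non-specific response in parental cells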
Active calls of the source: *; i = inactive; . = no result given. Only some compounds are listed: those with a hit (about 3.5% of all), similar ones and a draw of the others.

SMILES | MrgX1 antag | RGS4 pot | RGS4 inh | MrgX1 agonist | MrgX1 allo act | MrgX1 antag conf | HEK293 Ca flux | HEK293 Ca counter | HEK293 Ca cntr2
Cc1sc2ncnc(N3CCC(C(=O)Nc4ccc(C#N)cc4)CC3)c2c1C | -5.33* | i | i | i | i | i | i | i | i
C=CCN(C(=O)CCC(=O)Nc1cc(C)on1)C(C(=O)NC1CCCC1)c1ccc(OC)cc1OC (stereo not given) | i | i | i | i | i | . | . | . | .
CC(=O)c1ccc(NC(=O)Oc2ccccc2)cc1 | i | i | i | i | i | . | . | . | .
CCc1nnc(NC(=O)CSc2nc3cccnc3n2Cc2ccccc2)s1 | -5.85* | i | i | i | i | i | i | i | i
CN(CC(=O)Nc1ccc(F)c(F)c1F)C(=O)CCc1nc2sc3c(c2c(=O)[nH]1)CCCC3 | i | i | i | i | i | . | . | . | .
Cc1cccnc1NC(=O)C1CCCN1S(=O)(=O)c1ccc(Cl)cc1 (stereo not given) | i | i | i | i | i | . | . | . | .
CC1(C)CC(=O)C=C(Nc2ccc(C(=O)O)c(O)c2)C1 | i | i | i | i | i | . | . | . | .
COC(=O)c1cccc(C23CC4(C2)[C@H](CN(Cc2ccc(C(F)(F)F)cc2)[C@@H]4c2ccccc2)C3c2ccc(C(F)(F)F)cc2)c1 (stereo not given in full) | i | i | i | i | i | . | . | . | .
CCOCc1nnc(NC(=O)CCc2ccccc2)s1 | i | i | i | i | i | . | . | . | .
CC(=O)Nc1ccc(NC(=O)[C@@H](NC(=O)c2ccccc2F)C(C)C)cc1 | i | i | i | i | i | . | . | . | .
CNC(=S)N1N=C(c2ccc(Br)cc2)CC1c1ccc(Br)cc1 (stereo not given) | i | i | i | i | i | . | . | . | .
CC(C)C(=O)Nc1cc2c3c(c1)CCN3C(=O)CC2 | i | i | i | i | i | . | . | . | .
Cc1ccc2nsnc2c1S(=O)(=O)N1CCN(Cc2ccc3c(c2)OCO3)CC1 | -7.49* | i | i | i | i | i | i | i | i
COc1cc2ccccc2cc1C(=O)Nc1nccs1 | -4.59* | i | i | i | i | i | i | i | i
O=[N+]([O-])c1cccc(S(=O)(=O)Nc2ccc(-c3ccc(N4CCCC4)nn3)cc2)c1 | i | i | i | i | i | . | . | . | .
CN(CC(=O)Nc1cccc(F)c1)C(=O)/C=C/c1ccc2ccccc2n1 | i | i | i | i | i | . | . | . | .
C=CCn1c(N)nc2ccccc21 | -4.61* | i | i | i | i | i | i | i | i
Cc1cc(C)c(S(=O)(=O)N2CCCc3ccccc32)c(C)c1 | -7.12* | i | i | i | i | i | i | i | 51.7*
Cc1ccc(CNC(=O)NC2CCCCC2)cc1 | -5.07* | i | i | i | i | i | i | i | i
Cc1cc(C)nc(NCCC(=O)O)n1 | i | i | i | i | i | . | . | . | .
CC(=O)c1c[nH]c2ccc(C)cc2c1=O | -4.93* | i | i | i | i | 69.9%* | i | i | i
O=C(CCSCCc1ccccn1)Nc1c(F)c(F)c(F)c(F)c1F | i | i | i | i | i | . | . | . | .
CCOc1cc(N2CCOCC2)c(OCC)cc1NC(=O)c1ccc(C)cc1 | -11.7* | i | i | i | i | i | i | i | i
CN1CCN(S(=O)(=O)c2cccc(C(=O)Nc3ccc(Br)cc3Br)c2)CC1 | i | i | i | i | i | . | . | . | .
Cc1ccc(C)c(-n2c(SCC(=O)Nc3nonc3C)nnc2-c2ccoc2C)c1 | -5.41* | i | i | i | i | 83.4%* | i | i | i
SMILES | MrgX1 antag | RGS4 pot | RGS4 inh | MrgX1 agonist | MrgX1 allo act | MrgX1 antag conf | HEK293 Ca flux | HEK293 Ca counter | HEK293 Ca cntr2
O=C(NCc1ccc(Cl)cc1)C(=O)NCC1OCCN1C(=O)c1ccc(Cl)cc1 (stereo not given) | i | i | i | i | i | . | . | . | .
COc1ccc(NS(=O)(=O)c2ccc(C(=O)N3CCN(Cc4ccccc4)CC3)cc2)cc1 | -5.86* | i | i | i | i | i | i | i | i
CCN1CNC(=S)N(c2cc(C)ccc2C)C1 | -5.84* | i | i | i | i | i | i | i | i
COCCCNC(=S)N1CCN(c2nc(C)nc3sc4c(c23)CCCC4)CC1 | -6.57* | i | i | i | i | i | i | i | i
FC(F)(F)c1cccc(CNC(=S)Nc2ccccc2)c1 | i | i | i | i | i | . | . | . | .
COc1ccc(C(=O)Nc2nc(C)c(C(=O)N(C)C)s2)cc1OC | -8.66* | i | i | i | i | i | i | i | i
CCOC(=O)N1CCN(C(=O)c2cc3ccc(OC)cc3[nH]2)CC1 | i | i | i | i | i | . | . | . | .
CCOC(=O)C1=C(O)/C(=C\c2sccc2C)N=C1C | -5.24* | i | i | i | i | i | i | i | i
COc1ccc(CNCc2ccc(C(F)(F)F)cc2)cc1OC | i | i | i | i | i | . | . | . | .
Cn1c(C(=O)N2CCC(C(N)=O)CC2)cc2cc(Cl)ccc21 | -6.11* | i | i | i | i | i | i | i | i
CCCNC(=S)N1CCN(c2nc(C)nc3sc4c(c23)CCCC4)CC1 | i | i | i | i | i | . | . | . | .
O=C(c1ccccc1-c1ccccc1)N1CCCCC1 | -5.21* | i | i | i | i | i | i | i | i
COc1ccccc1NC(=O)c1[nH]c(C)c(C(C)=O)c1C | i | . | . | i | i | . | . | . | .
CC(C)(C)c1cccc(Oc2nn[nH]n2)c1 | -6.86* | i | i | i | i | i | i | i | i
